Laboratory results from ChEMBL document CHEMBL1629587, “Discovery of a small-molecule inhibitor of {beta}-1,6-glucan synthesis” (2009).
Values after ≈ are worked out from the molar mass of the structure shown. Active and inactive are the calls of the source. The calls are words filed in the database; no cut-off is given here.

Columns and labels:
[1] = system: Saccharomyces cerevisiae; test: Fungicidal activity against Saccharomyces cerevisiae AY-10-R15 mutant after 24 hrs by microdilution method; type: functional; details: AY-10-R15, 24 h
[2] = system: Candida tropicalis; test: Fungicidal activity against Candida tropicalis TIMM0313 after 24 hrs by microdilution method; type: functional; details: TIMM0313, 24 h
In short: (§1)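 Fungicidal concentration: after the MIC plate read, 4 μl from each well transferred into 200 μl MOPS-buffered RPMI, incubated 24 h at 30°C; MFC = lowest drug concentration with no visible growth.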

[3] = system: Escherichia coli; test: Antibacterial activity against Escherichia coli NIHJ; type: functional
[4] = system: Pichia kudriavzevii; test: Antifungal activity against Candida krusei TIMM0269 after 24 hrs by microdilution method; type: functional; details: TIMM0269, 24 h
In short: (§2)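 CLSI broth microdilution run at 30°C instead of standard temperature; starting inoculum 1 × 10^3 to 3 × 10^3 cells/ml; DMSO under 1% final. Endpoints: MIC-0 = lowest concentration giving an optically clear well; MIC-2 = 50% drop versus drug-free control in absorbance at 570 nm with alamar blue redox indicator, used because treated cells clump.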

[5] = system: Candida albicans; test: Antifungal activity against Candida albicans ATCC 24433 after 24 hrs by microdilution method; type: functional; details: ATCC 24433, 24 h; in short: as §2
[6] = system: Saccharomyces cerevisiae; test: […] activity against Saccharomyces cerevisiae AY-10 transformed with empty vector pRS416 after 24 hrs by microdilution method; type: functional; details: AY-10, 24 h
[7] = system: Saccharomyces cerevisiae; test: […] activity against Saccharomyces cerevisiae AY-10 after 24 hrs by microdilution method; type: functional; details: AY-10, 24 h
[8] = system: Candida albicans; test: Inhibition of hyphal elongation of Candida albicans ATCC 24433 at 1 ug/ml after 6 hrs by microscopy; type: functional, organism-based
In short: (§3)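 Hyphae induced in HFM-7 medium (Lee's medium also used) on type I collagen-coated wells, drug 0, 1, 4 or 16 μg/ml; static culture at 37°C, viewed by light microscopy after 6 h or 24 h.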

[9] = system: Saccharomyces cerevisiae; test: […] activity against Saccharomyces cerevisiae AY-10 transformed with pRS416-31 carrying KRE6 gene after 24 hrs by microdilution method; type: functional; details: AY-10, 24 h
[10] = system: Candida albicans; test: Inhibition of hyphal elongation of Candida albicans ATCC 24433 at 16 ug/ml after 6 hrs by microscopy; type: functional, organism-based; in short: as §3
[11] = system: Saccharomyces cerevisiae; test: Inhibition of mannan synthesis in Saccharomyces cerevisiae AY-10 assessed as reduction in [14C]glucose incorporation at 0.078 to 1.25 ug/ml after 1 hr; type: functional, organism-based
In short: (§4)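 Exponential cells in RPMI 1640 at A595 about 0.6, pulse-labelled with [14C]glucose 2 μCi/ml plus drug at 30°C, sampled at 1 and 3 h. Cell wall fractionated: mannan from 3% NaOH extracts at 80°C by Fehling's reaction; residue digested with Zymolyase 100T (1 mg/ml), insoluble part = chitin; β-1,3-glucan = total glucan minus dialysed β-1,6-glucan. Scintillation counting; % change versus untreated.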

[12] = system: Candida tropicalis; test: Antifungal activity against Candida tropicalis TIMM0313 after 24 hrs by microdilution method; type: functional; details: TIMM0313, 24 h; in short: as §2
[13] = system: Aspergillus sp.; test: Antifungal activity against Aspergillus sp. at 32 ug/ml after 24 hrs by microdilution method; type: functional, organism-based; in short: as §2
[14] = system: Saccharomyces cerevisiae; test: Antifungal activity against Saccharomyces cerevisiae YPH500 after 24 hrs by microdilution method; type: functional; details: YPH500, 24 h
In short: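 CLSI broth microdilution, incubated at 30°C, starting inoculum 1 × 10^3 to 3 × 10^3 cells/ml; drugs from DMSO, final DMSO below 1%. MIC-0 is the lowest concentration giving an optically clear well. MIC-2 is read with alamar blue as a 50% drop in A570 versus the drug-free control; both endpoints were recorded.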

[15] = system: Candida albicans; test: Inhibition of hyphal elongation of Candida albicans ATCC 24433 at 16 ug/ml after 24 hrs by microscopy; type: functional, organism-based; in short: as §3
[16] = system: Candida albicans; test: Inhibition of hyphal elongation of Candida albicans ATCC 24433 at 4 ug/ml after 6 hrs by microscopy; type: functional, organism-based; in short: as §3
[17] = system: Aspergillus terreus; test: Antifungal activity against Aspergillus terreus ATCC 28301 after 24 hrs by microdilution method; type: functional; details: ATCC 28301, 24 h; in short: as §2
[18] = system: Trichosporon asahii; test: Antifungal activity against Trichosporon asahii ATCC 90039 after 24 hrs by microdilution method; type: functional; details: ATCC 90039, 24 h; in short: as §2
[19] = system: Candida parapsilosis; test: Antifungal activity against Candida parapsilosis IFO1396 after 24 hrs by microdilution method; type: functional; details: Lodderomyces parapsilosis, IFO1396, 24 h; in short: as §2
[20] = system: Clavispora lusitaniae; test: Antifungal activity against Candida lusitaniae ATCC 200951 after 24 hrs by microdilution method; type: functional; details: ATCC 200951, 24 h; in short: as §2
[21] = system: Cryptococcus neoformans; test: Antifungal activity against Cryptococcus neoformans ATCC 90112 at 32 ug/ml after 24 hrs by microdilution method; type: functional, organism-based; in short: as §2
[22] = system: Trichosporon asahii; test: Antifungal activity against Trichosporon asahii ATCC 90039 at 32 ug/ml after 24 hrs by microdilution method; type: functional, organism-based; in short: as §2
[23] = system: Nakaseomyces glabratus; test: Induction of multibudding phenotype in Candida glabrata IFO0622 after 18 hrs by microscopy; type: functional, organism-based
In short: (§5)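 Exponential-phase cells suspended in RPMI 1640 with or without drug (2 μg/ml shown), shaken gently 18 h at 30°C, fixed in 3% glutaraldehyde in 0.1 M phosphate buffer, inspected by inverted light microscopy.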

[24] = system: Saccharomyces cerevisiae; test: […] activity against Saccharomyces cerevisiae AY-10 transformed with pRS416-13 carrying ADP1 gene after 24 hrs by microdilution method; type: functional; details: AY-10, 24 h
[25] = system: Candida albicans; test: Antifungal activity against Candida albicans ATCC MYA-573 after 24 hrs by microdilution method; type: functional; details: ATCC MYA-573, 24 h; in short: as §2
[26] = system: Nakaseomyces glabratus; test: Fungicidal activity against Candida glabrata IFO0622 after 24 hrs by microdilution method; type: functional; details: IFO0622, 24 h; in short: as §1
[27] = system: Candida tropicalis; test: Antifungal activity against Candida tropicalis ATCC 200956 after 24 hrs by microdilution method; type: functional; details: ATCC 200956, 24 h; in short: as §2
[28] = system: Saccharomyces cerevisiae; test: Fungicidal activity against Saccharomyces cerevisiae AY-10-R11 mutant after 24 hrs by microdilution method; type: functional; details: AY-10-R11, 24 h
[29] = system: Saccharomyces cerevisiae; test: Fungicidal activity against Saccharomyces cerevisiae AY-10-R4 mutant after 24 hrs by microdilution method; type: functional; details: AY-10-R4, 24 h
[30] = system: Saccharomyces cerevisiae; test: Inhibition of chitin synthesis in Saccharomyces cerevisiae AY-10 assessed as reduction in [14C]glucose incorporation at 0.078 to 1.25 ug/ml after 1 hr; type: functional, organism-based; in short: as §4
[31] = system: Candida albicans; test: Induction of multibudding phenotype in Candida albicans ATCC 24433 after 18 hrs by microscopy; type: functional, organism-based; in short: as §5
[32] = system: Saccharomyces cerevisiae; test: Fungicidal activity against Saccharomyces cerevisiae AY-10-R16 mutant after 24 hrs by microdilution method; type: functional; details: AY-10-R16, 24 h
[33] = system: Saccharomyces cerevisiae; test: Induction of multibudding phenotype in Saccharomyces cerevisiae YPH500 after 18 hrs by microscopy; type: functional, organism-based; in short: as §5
[34] = system: Saccharomyces cerevisiae; test: Inhibition of chitin synthesis in Saccharomyces cerevisiae AY-10 assessed as reduction in [14C]glucose incorporation at 0.078 to 1.25 ug/ml after 3 hrs; type: functional, organism-based; in short: as §4

CCc1c(C)c(C#N)c2nc3ccccc3n2c1NCCN(CC)CC
MIC [1]: > 64 µg/mL | MFC [2]: > 32 µg/mL | MIC [3]: > 32 µg/mL | MIC [4]: 16 µg/mL (≈ 45.8 µM) | MIC50 [4]: 8 µg/mL (≈ 22.9 µM) | MIC [5]: 32 µg/mL (≈ 91.6 µM) | MIC50 [5]: 8 µg/mL (≈ 22.9 µM) | MIC [6]: 2 µg/mL (≈ 5.72 µM) | MIC [7]: 2 µg/mL (≈ 5.72 µM) | inhibition [8]: Active | MIC [9]: 32 µg/mL (≈ 91.6 µM) | inhibition [10]: Active | inhibition [11]: inactive | MIC [12]: 8 µg/mL (≈ 22.9 µM) | MIC50 [12]: 1 µg/mL (≈ 2.86 µM) | Activity [13]: inactive | MIC [14]: 2 µg/mL (≈ 5.72 µM) | MIC50 [14]: 1 µg/mL (≈ 2.86 µM) | inhibition [15]: Active | inhibition [16]: Active | MIC [17]: > 32 µg/mL | MIC50 [17]: > 32 µg/mL | MIC [18]: > 32 µg/mL | MIC50 [18]: > 32 µg/mL | MIC [19]: > 32 µg/mL | MIC50 [19]: 4 µg/mL (≈ 11.4 µM) | MIC [20]: 16 µg/mL (≈ 45.8 µM) | MIC50 [20]: 8 µg/mL (≈ 22.9 µM) | Activity [21]: inactive | Activity [22]: inactive | Activity [23]: Active | MIC [24]: 4 µg/mL (≈ 11.4 µM) | MIC [25]: 32 µg/mL (≈ 91.6 µM) | MIC50 [25]: 16 µg/mL (≈ 45.8 µM) | MFC [26]: 32 µg/mL (≈ 91.6 µM) | MIC [27]: 1 µg/mL (≈ 2.86 µM) | MIC50 [27]: 1 µg/mL (≈ 2.86 µM) | MIC [28]: 8 µg/mL (≈ 22.9 µM) | MIC [29]: 8 µg/mL (≈ 22.9 µM) | inhibition [30]: inactive | Activity [31]: Active | MIC [32]: 4 µg/mL (≈ 11.4 µM) | Activity [33]: Active | inhibition [34]: inactive
